From ChEMBL document CHEMBL3875213, “Quinolines: Microwave-assisted synthesis and their antifungal, anticancer and radical scavenger properties” (Bioorg Med Chem, 2017)
In brackets after ≈: the same amount, converted by molar mass. Activity calls are given as the source filed them. No cut-off for these calls is given here.

Legend:
Format in all cases: functional
[1] = system: Candida albicans; experiment: Growth inhibition of Candida albicans ATCC 10231 at 7.81 ug/ml incubated for 48 hrs under dark condition by broth microdilution assay relative to amphotericin B; settings: ATCC 10231, 48 h, read-out: GI
Summary of the method: (§1)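 Yeast broth microdilution (CLSI M27-A3), RPMI-1640, inoculum 1-5 x 10^3 CFU/mL, DMSO ≤1%, 48 h at 30 °C in a moist, dark chamber. […]. Triplicate; amphotericin B as positive control.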

[2] = Antifungal activity against Cryptococcus neoformans ATCC 32264 incubated for 48 hrs under dark condition by broth microdilution assay
Summary of the method: (§2)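 Broth microdilution per CLSI M27-A3 in RPMI-1640. Inocula adjusted to 1-5 x 10^3 CFU/mL. Stocks in DMSO (≤1%), final 3.9-250.0 µg/mL. Incubated 48 h at 30 °C in a moist, dark chamber, read at OD 405. % inhibition computed from growth and sterility control wells, run in triplicate. MIC80/MIC50 taken from four-parameter logistic concentration-response curves; amphotericin B as positive control.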

[3] = system: Candida albicans; experiment: Growth inhibition of Candida albicans ATCC 10231 at 125 ug/ml incubated for 48 hrs under dark condition by broth microdilution assay relative to amphotericin B; settings: ATCC 10231, 48 h, read-out: GI; summary of the method: as §1
[4] = system: Candida albicans; experiment: Growth inhibition of Candida albicans ATCC 10231 at 31.25 ug/ml incubated for 48 hrs under dark condition by broth microdilution assay relative to amphotericin B; settings: ATCC 10231, 48 h, read-out: GI; summary of the method: as §1
[5] = system: Candida albicans; experiment: Growth inhibition of Candida albicans ATCC 10231 at 3.9 ug/ml incubated for 48 hrs under dark condition by broth microdilution assay relative to amphotericin B; settings: ATCC 10231, 48 h, read-out: GI; summary of the method: as §1
[6] = system: Candida albicans; experiment: Growth inhibition of Candida albicans ATCC 10231 at 15.62 ug/ml incubated for 48 hrs under dark condition by broth microdilution assay relative to amphotericin B; settings: ATCC 10231, 48 h, read-out: GI; summary of the method: as §1
[7] = system: Candida albicans; experiment: Growth inhibition of Candida albicans ATCC 10231 at 62.5 ug/ml incubated for 48 hrs under dark condition by broth microdilution assay relative to amphotericin B; settings: ATCC 10231, 48 h, read-out: GI; summary of the method: as §1
[8] = Antioxidant activity assessed as fluorescent light-induced superoxide anion scavenging activity at 160 uM incubated for 10 mins by nitroblue tetrazolium dye based assay
Summary of the method: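 Superoxide generated photochemically in 50 mM phosphate buffer pH 7.8 with 13 mM L-methionine, 75 µM nitroblue tetrazolium, 100 µM EDTA and 2 µM riboflavin. Compound at 160 µM. 10 min at 25 °C under fluorescent light; dark controls. Read at 575 nm. Resveratrol as positive control; three independent experiments in triplicate.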

[9] = system: Candida albicans; experiment: Antifungal activity against Candida albicans ATCC 10231 incubated for 48 hrs under dark condition by broth microdilution assay; settings: ATCC 10231, 48 h; summary of the method: as §2
[10] = system: Candida albicans; experiment: Growth inhibition of Candida albicans ATCC 10231 at 250 ug/ml incubated for 48 hrs under dark condition by broth microdilution assay relative to amphotericin B; settings: ATCC 10231, 48 h, read-out: GI; summary of the method: as §1
[11] = Antioxidant activity assessed as fluorescent light-induced superoxide anion scavenging activity incubated for 10 mins by nitroblue tetrazolium dye based assay
Summary of the method: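 Riboflavin/light superoxide system: 50 mM phosphate pH 7.8, 13 mM L-methionine, 75 µM NBT, 100 µM EDTA, 2 µM riboflavin, compound 0-200 µg/mL. Fluorescent light for 10 min at 25 °C, dark controls, scavenging measured at 575 nm. Resveratrol as reference.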

[12] = Antioxidant activity assessed as DPPH radical scavenging activity at 160 uM incubated for 30 mins under dark condition
Summary of the method: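 Compound at 160 µM incubated with 100 µM DPPH in ethanolic medium, stirred in the dark for 30 min, read at 517 nm. Resveratrol as positive control. Three independent experiments, each in triplicate.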

[13] = Antioxidant activity assessed as DPPH radical scavenging activity incubated for 30 mins under dark condition
Summary of the method: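 DPPH (100 µM) in ethanolic medium, stirred 30 min in the dark, absorbance at 517 nm. Compound varied from 0 to 160 µg/mL to find the concentration scavenging 50% of radicals. Three independent experiments, each in triplicate.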

MIC50 [2] [µg/mL] | MIC80 [2] [µg/mL] | MIC50 [9] [µg/mL] | MIC80 [9] [µg/mL] | Structure (SMILES) | inhibition of growth at 7.81 µg/mL [1] [%] | inhibition of growth at 125 µg/mL [3] [%] | inhibition of growth at 31.25 µg/mL [4] [%] | inhibition of growth at 3.9 µg/mL [5] [%] | inhibition of growth at 15.62 µg/mL [6] [%] | inhibition of growth at 62.5 µg/mL [7] [%] | Activity [8] | inhibition of growth at 250 µg/mL [10] [%] | SC50 [11] [µM] | Activity [12] | SC50 [13] [µM]
250 (≈ 768 µM) | > 250 | 250 (≈ 768 µM) | > 250 | O=C(O)c1ccc2nc(-c3ccccc3)cc(-c3ccccc3)c2c1 | 5.63 | 34.6 | 11.9 | 0 | 7.19 | 22.6 | Active | 57.5 | – | – | –
7.8 (≈ 21 µM) | 15.6 (≈ 42 µM) | 125 (≈ 337 µM) | 125 (≈ 337 µM) | COc1cc2nc(-c3ccccc3)cc(-c3ccccc3)c2c(OC)c1OC | 6.81 | 86.7 | 8.13 | 0 | 6.76 | 20.7 | Active | 100 | > 250 | 70 to 85% | 18.9
15.6 (≈ 47.6 µM) | 31.2 (≈ 95.3 µM) | 250 (≈ 763 µM) | > 250 | CSc1ccc2nc(-c3ccccc3)cc(-c3ccccc3)c2c1 | 11.2 | 39.2 | 16 | 4.72 | 11.2 | 21.7 | Active | 66.3 | – | – | –
– | – | – | – | Oc1ccc(/C=C/c2cc(O)cc(O)c2)cc1 | – | – | – | – | – | – | Active | – | 255 | Active | 8.2
15.6 (≈ 52.5 µM) | > 250 | > 250 | > 250 | Oc1ccc2c(-c3ccccc3)cc(-c3ccccc3)nc2c1 | 0 | 29.9 | 12.8 | 0 | 80.4 | 21.2 | – | 53.9 | – | 70 to 85% | –
> 250 | > 250 | > 250 | > 250 | COc1ccc(-c2cc(-c3ccccc3)c3cc(Br)ccc3n2)cc1 | 0 | 8.32 | 4.5 | 0 | 4.06 | 4.57 | Active | 10.6 | – | – | –
250 (≈ 651 µM) | > 250 | 250 (≈ 651 µM) | > 250 | FC(F)(F)c1cc2nc(-c3ccccc3)cc(-c3ccccc3)c2cc1Cl | 3.5 | 25.7 | 9.41 | 0 | 5.36 | 15.7 | – | 54.1 | – | – | –
0.12 (≈ 0.13 µM) | 0.25 (≈ 0.271 µM) | 0.06 (≈ 0.0649 µM) | 0.12 (≈ 0.13 µM) | C[C@@H]1[C@H](O)[C@@H](C)/C=C/C=C/C=C/C=C/C=C/C=C/C=C/[C@H](O[C@@H]2O[C@H](C)[C@@H](O)[C@H](N)[C@@H]2O)C[C@@H]2O[C@](O)(C[C@@H](O)C[C@@H](O)[C@H](O)CC[C@@H](O)C[C@@H](O)CC(=O)O[C@H]1C)C[C@H](O)[C@H]2C(=O)O [AMPHOTERICIN B] | – | – | – | – | – | – | – | – | – | – | –
> 250 | > 250 | 250 (≈ 835 µM) | > 250 | Fc1ccc2nc(-c3ccccc3)cc(-c3ccccc3)c2c1 | 2.01 | 34.2 | 11.8 | 0 | 4.27 | 18.4 | < 10% | 67.5 | – | – | –
125 (≈ 408 µM) | 250 (≈ 816 µM) | 250 (≈ 816 µM) | > 250 | N#Cc1ccc2nc(-c3ccccc3)cc(-c3ccccc3)c2c1 | 8.25 | 39 | 12.7 | 0 | 9.26 | 19.7 | Active | 69.9 | 220 | 70 to 85% | 19.5
15.6 (≈ 49.4 µM) | > 250 | > 250 | > 250 | Clc1ccc2nc(-c3ccccc3)cc(-c3ccccc3)c2c1 | 8.07 | 53.9 | 20 | 0 | 14 | 33.1 | < 10% | 89.8 | – | – | –
125 (≈ 383 µM) | 250 (≈ 766 µM) | > 250 | > 250 | O=[N+]([O-])c1ccc2nc(-c3ccccc3)cc(-c3ccccc3)c2c1 | 0 | 15.4 | 1.57 | 0 | 0 | 5.93 | Active | 36.1 | > 250 | 45 to 55% | 104
> 250 | > 250 | > 250 | > 250 | O=[N+]([O-])c1ccc(-c2cc(-c3ccccc3)c3cc(Br)ccc3n2)cc1 | 1.55 | 5.11 | 4.01 | 0 | 2.64 | 4.28 | Active | 18.2 | – | 40% | –
125 (≈ 420 µM) | 250 (≈ 841 µM) | 250 (≈ 841 µM) | > 250 | Oc1ccc2nc(-c3ccccc3)cc(-c3ccccc3)c2c1 | 0 | 3.51 | 0 | 0 | 0 | 0 | Active | 12.2 | > 250 | 70 to 85% | > 250
250 (≈ 716 µM) | 250 (≈ 716 µM) | > 250 | > 250 | FC(F)(F)c1ccc2nc(-c3ccccc3)cc(-c3ccccc3)c2c1 | 2.81 | 14 | 7.83 | 0 | 3.65 | 8.77 | – | 20.1 | > 250 | 45 to 55% | 261
3.9 (≈ 11.6 µM) | 15.6 (≈ 46.2 µM) | > 250 | > 250 | CC(C)(C)c1ccc2nc(-c3ccccc3)cc(-c3ccccc3)c2c1 | 0 | 1.84 | 0 | 0 | 0 | 0 | 50% | 7.81 | > 250 | – | > 250
